{"data": "Results of several laboratories", "effect on": "binding", "PIK3CB": "Phosphatidylinositol 4,5-bisphosphate 3-kinase catalytic subunit beta isoform (PIK3CB, Homo sapiens, UniProt P42338)", "mnmE": "mnmE (Escherichia coli, UniProt P25522)", "UCK2": "Uridine-cytidine kinase 2 (UCK2, Homo sapiens, UniProt Q9BZX2)", "LRP1": "LRP1 (Homo sapiens, UniProt Q07954)", "PIKFYVE": "1-phosphatidylinositol 3-phosphate 5-kinase (PIKFYVE, Homo sapiens, UniProt Q9Y2I7)", "note": "Protocols differ between the studies behind these lines."}
{"SMILES": "NC(=O)c1ccc[n+]([C@@H]2O[C@H](COP(=O)([O-])OP(=O)(O)OC[C@H]3O[C@@H](n4cnc5c(N)ncnc54)[C@H](O)[C@@H]3O)[C@@H](O)[C@H]2O)c1", "target": "NAD-dependent histone deacetylase SIR2 (Saccharomyces cerevisiae S288c, UniProt P06700)", "assay": "SPR", "Kd [µM]": 0.575}
{"SMILES": "CCC(=O)N1CCC(C(=O)N(C)CC(=O)N2CCN(c3nc(-c4cnc(N)nc4C(F)F)nc(N4CCOCC4)n3)CC2)CC1", "target": "PIK3CB", "Kd [µM]": 0.0077}
{"SMILES": "Nc1nc(=O)c2c([nH]1)NC[C@H](CNc1ccc(C(=O)N[C@@H](CCC(=O)O)C(=O)O)cc1)N2C=O", "target": "mnmE", "assay": "ITC", "setting": "pH 7.5", "Kd [µM]": 0.26}
{"SMILES": "Nc1ccn([C@@H]2O[C@H](CO)[C@@H](O)[C@H]2O)c(=O)n1", "target": "UCK2", "assay": "fluorescence", "Kd [µM]": 0.0037}
{"SMILES": "COC(=O)[C@@H](N)CCCCN", "target": "LRP1", "assay": "fluorescence", "setting": "pH 7.4", "Kd [µM]": 370}
{"SMILES": "Cc1cnc(-c2ccc(-c3ccc(NC(=O)Nc4c(F)cc(F)cc4F)cc3F)c3c2C(=O)NC3)[nH]1", "target": "Dual specificity mitogen-activated protein kinase kinase 1 (MAP2K1, Homo sapiens, UniProt Q02750)", "assay": "competition with immobilised ligand", "Kd [µM]": 0.023}
{"SMILES": "CCC(=O)N1CCC(C(=O)NCC(=O)N2CCN(c3nc(-c4cnc(N)nc4C(F)F)nc(N4CCOCC4)n3)CC2)CC1", "target": "PIK3CB", "Kd [µM]": 0.00071}
{"SMILES": "O=C(O)c1cccc(Nc2cc(N3CCCCCC3)c3noc4c3c2C(=O)c2ccccc2-4)c1", "target": "Urokinase plasminogen activator surface receptor (Homo sapiens, UniProt Q03405)", "Kd [µM]": 0.19}
{"SMILES": "Cc1[nH]c2ccc(OC(C)C)cc2c1/C=C/C(=O)c1ccncc1", "target": "PIKFYVE", "assay": "competition with immobilised ligand", "Kd [µM]": 0.051}
{"SMILES": "[N-]=[N+]=N[C@@H]1[C@H](O)[C@@H](CO)O[C@H]1n1ccc(N)nc1=O", "target": "UCK2", "assay": "fluorescence", "Kd [µM]": 0.0178}
{"SMILES": "CCOc1ccc2[nH]c(C)c(/C=C/C(=O)c3ccncc3)c2c1", "target": "PIKFYVE", "assay": "competition with immobilised ligand", "Kd [µM]": 0.023}
{"SMILES": "CO[C@H]1O[C@H](CO)[C@@H](O)[C@H](O)[C@@H]1O", "target": "ZG16 (Homo sapiens, UniProt O60844)", "assay": "NMR", "Kd [µM]": 15000}
{"SMILES": "CCCOc1ccc2[nH]c(C)c(/C=C/C(=O)c3ccncc3)c2c1", "target": "PIKFYVE", "assay": "competition with immobilised ligand", "Kd [µM]": 0.0065}
{"SMILES": "Cc1cc2nc3c(=O)[nH]c(=O)nc-3n(C[C@H](O)[C@H](O)[C@H](O)COP(=O)(O)OP(=O)(O)OC[C@H]3O[C@@H](n4cnc5c(N)ncnc54)[C@H](O)[C@@H]3O)c2cc1C", "target": "LRP1", "setting": "lysate", "Kd [µM]": 43.9}
{"SMILES": "Nc1nc2c(c(=O)[nH]1)N1CN(c3ccc(C(=O)N[C@@H](CCC(=O)O)C(=O)O)cc3)C[C@H]1CN2", "target": "mnmE", "assay": "ITC", "setting": "pH 7.5", "Kd [µM]": 0.31}
